Experimental data published in ChEMBL document CHEMBL4145684 (J Med Chem, 2018).

Test system: Rattus norvegicus
Assay: Reduction in uterine wet weight in ethynyl estradiol-stimulated CD-IGS rat at 200 mg/kg, po dosed daily for 3 days by gavage followed 15 mins later by 0.1 mg/kg, po ethynyl estradiol and measured 24 hrs after last dose by immature rat uterine wet weight assay
Format: functional
How it was run: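 Female immature CD-IGS rats, 21 days old on arrival. Compound or vehicle was given orally by gavage once daily for 3 days, and oral ethynyl estradiol at 0.1 mg/kg followed each dose by 15 min. On day 4, 24 h after dosing, plasma was taken for PK, then the uterus was removed and weighed. % reduction = 100 × (VehicleEE − Cpd)/(VehicleEE − Vehicle).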

C[C@]12CC[C@@H]3c4ccc(O)cc4C[C@@H](CCCCCCCCC[S+]([O-])CCCC(F)(F)C(F)(F)F)[C@H]3[C@@H]1CC[C@@H]2O (stereo partly specified) [FULVESTRANT]
inhibition (INH): 110%
